The list is not random: actives were taken first. Their share in the collection is about 2.5%.
miR122 inh: miR-122 Renilla sensor signal increase in Huh7, primary screen, miR-122 inhibitor project, cell-based, single point, plate reader. 0.3% of 340,000 active. activation (reporter increase), % at 12.5 µM. Huh7 miR-122 Renilla luciferase sensor, 48 h; neutral wells = 0, positive control = 100;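 active = mean replicate activation score at least 90 and every replicate individually at or above 90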;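 note: higher luciferase means less miR-122 activity so hits act as miR-122 inhibitors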
FGF22 binding: binders of human FGF22 protein, primary screen, FGF22 synaptogenesis inhibitor project, biophysical, thermal shift, single point; Fibroblast growth factor 22 (Homo sapiens), Q9HCT0; recombinant FGF22 thermal shift, SYPRO orange fluorescence; percent of sucrose octasulfate shift, DMSO zero; activity (Tm shift, normalised), % at 9.99 µM; 1.5% of 340,000 active; AID 651658, 2012;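 active = mean Tm shift, scaled 0 neutral to 100 positive control, at about 1.3% or above, every replicate too, limit read from the data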
Target sequence (Q9HCT0 whole entry, looked up): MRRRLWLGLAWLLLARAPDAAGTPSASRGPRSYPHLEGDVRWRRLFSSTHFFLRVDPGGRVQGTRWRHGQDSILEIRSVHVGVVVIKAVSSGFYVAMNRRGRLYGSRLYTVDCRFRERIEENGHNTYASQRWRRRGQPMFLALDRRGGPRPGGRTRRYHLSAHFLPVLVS
S100A4 MyoIIA: inhibitors of S100A4-myosin IIA peptide binding, primary screen, biochemical, fluorescence polarization, TAMRA-MyoIIA peptide. 0.14% of 360,000 active. Protein S100-A4 (Homo sapiens), P26447. inhibition, % at 10.7 µM. AID 652163, 2013;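 active = mean inhibition of at least 70% across replicates, with every replicate also reaching that level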
Target sequence (P26447 whole entry, looked up): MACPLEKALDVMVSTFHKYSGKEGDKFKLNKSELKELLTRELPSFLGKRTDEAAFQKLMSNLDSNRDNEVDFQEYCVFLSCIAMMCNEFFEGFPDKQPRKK
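Material: S100A4 monomer protein | Medium: HEPES pH 7.2 with CaCl2, KCl, NaCl, DTT, Triton | Reagent: Labelled myosin peptide probe, 5 nM | Doses: One dose per compound | Times: 5 min incubation before reading | Benchmarks: Neutral control DMSO, positive control TFP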
E-selectin induc: E-selectin induction in HUVECs, primary screen, imaging, HUVEC, immunofluorescence imaging, single point. normalized: neutral wells 0, TNF-alpha wells 100. AID 686992, 2013. P16581. 0.37% of 260,000 active. activation, % at 7.58 µM;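 active = mean E-selectin-positive cell signal at least 10% of the positive control, reached in at least 60% of replicates, without over 20% cell loss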
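Assay system: HUVEC, human umbilical vein endothelial cells / Amount: 3,000 HUVEC/well / Controls: TNF-alpha positive control, DMSO neutral control / Compound dosing: single concentration / Medium: EGM-2 over gelatin coat / Evaluation: percent E-selectin-positive cells / Signal: immunofluorescence imaging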
SIRT5 block: SIRT5 desuccinylase inhibitors, primary screen, biochemical, fluorescence imaging, single point, set 5. Purified SirT5, succinyl-peptide AMC, trypsin-coupled fluorescence. inhibition, % at 15 µM. 1.1% of 330,000 active; in the data active = inhibition above about 15%
Target sequence (Q9NXA8 whole entry, looked up): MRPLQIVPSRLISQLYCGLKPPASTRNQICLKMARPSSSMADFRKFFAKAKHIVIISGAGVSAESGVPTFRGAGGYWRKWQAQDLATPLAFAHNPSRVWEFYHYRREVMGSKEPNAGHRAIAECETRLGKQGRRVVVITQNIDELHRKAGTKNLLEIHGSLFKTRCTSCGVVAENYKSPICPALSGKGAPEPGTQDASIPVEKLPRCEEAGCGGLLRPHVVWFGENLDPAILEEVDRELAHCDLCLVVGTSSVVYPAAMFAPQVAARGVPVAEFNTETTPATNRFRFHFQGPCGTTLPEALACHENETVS
An asterisk follows results filed as active; nt = not tested or not shown; [ ] = dose if it differs, or a comment.

SMILES	miR122 inh	FGF22 binding	S100A4 MyoIIA	E-selectin induc	SIRT5 block
COc1ccc([C@H]2CC(=O)C=C(c3ccc(CNC(=O)OC(C)(C)C)cc3)C2)cc1	3	0	-1	30*	nt
C=CCNc1nc(Cl)nc(Nc2ccc(OC)cc2OC)n1	5	43*	-3	nt	0
Clc1ccccc1CN1CCN(/N=C/C=C\c2ccco2)CC1	-4	0	4	nt	28*
C[C@@H]1CN([C@H](C)CO)C(=O)c2cccc(NC(=O)C3CC3)c2O[C@H]1CN(C)CC1CCCCC1	37[16.7 µM]	0	1	0	-3
CCS(=O)(=O)N1CCCCN2[C@H](C1)[C@@H](c1ccc(-c3ccccc3)cc1)[C@@H]2CO	16[16.7 µM]	0	8	1	16*
O=C(O)c1c2cc(Br)ccc2nc2[nH]c(=O)[nH]c(=O)c12	-5	43*	-1	0	nt
COc1cc2oc3ccccc3c2cc1N(CC(=O)N(C)C)S(=O)(=O)c1ccc(C)cc1	-5	nt	nt	nt	nt
CC[C@@H](C)C(NC(=O)OC(C)(C)C)c1cn([C@@H](CCCCNC(=O)OC(C)(C)C)C(=O)N2CCN(C(=O)OC(C)(C)C)CC2)nn1 (stereo not given in full)	0	1	-5	1	16*
CCOC(=O)CSc1nc(=O)n2ccc(C)cc2n1	0	0	7	1	31*
CCCNC(=O)N1CC2(CCN(S(=O)(=O)c3cccc(OC)c3)CC2)c2c(n(C)c3cc(OC)ccc23)[C@H]1CO	nt	0	7	-1	2
CCOC(=O)C(=O)Nc1nnc(SCc2ccc(F)cc2)s1	1	0	-4	39*	1
O=C(C[C@H]1C=C[C@H](NC(=O)Nc2cccc(F)c2)[C@@H](CO)O1)NCC1CC1	nt	0	-6	0	-5
C[C@@H]1CN([C@@H](C)CO)C(=O)c2cccc(NC(=O)C3CCCCC3)c2O[C@H]1CN(C)Cc1ccc(C(F)(F)F)cc1	52[16.7 µM]	-1	-4	10	6
N#Cc1cccc(-c2ccc3c(c2)[C@@H]2[C@@H](CCN2C(=O)c2ccccc2F)[C@@H](CO)N3)c1	2[16.7 µM]	0	nt	0	3
CC(C)NC(=O)N(C)C[C@@H]1OCCCC[C@@H](C)Oc2ccc(NS(C)(=O)=O)cc2C(=O)N([C@H](C)CO)C[C@H]1C	1[16.7 µM]	0	5	0	0
CSc1ccc(CNc2nnnn2C)cc1	-2	43*	-5	4	2
CC(C)CC1C(=O)N(Cc2cn(Cc3ccco3)nn2)CCS(=O)(=O)N1Cc1ccc(-c2ccc(F)cc2)cc1 (stereo not given)	-4	0	-5	0	18*
COc1cc(/C=C(/C#N)C(=O)Nc2cc(C(F)(F)F)ccc2Cl)ccc1OCC(=O)Nc1cccc(C(F)(F)F)c1	-8	0	-3	0	16*
COc1ccc(Nc2nc(C)cc(C)c2C#N)cc1	5	nt	nt	nt	nt
CC(=O)Nc1nc2ccc(S(=O)(=O)N3CCCC3)cc2s1	-4	0	-16	0	1
O=C1Nc2ccccc2-c2nnnn2C1N1CCCC1 (stereo not given)	nt	0	-1	0	18*
Cc1noc(C)c1NC(=O)N(C)C[C@H]1Oc2ccc(NC(=O)NC(C)C)cc2CC(=O)N([C@H](C)CO)C[C@H]1C	0[16.7 µM]	0	3	nt	21*
O=C1OCC2=C1C(c1ccc(F)cc1)c1cc3c(cc1N2)OCCO3 (stereo not given)	nt	0	-5	-4	-4
Cc1noc(C)c1NC(=O)NC[C@@H]1CC[C@@H]2[C@@H](CN2Cc2cccc(-c3ccccn3)c2)O1	nt	nt	4	nt	1
C/C=C/c1cccc(-c2nc(C(=O)N(C)C)cc3c2[C@@H](CCO)N([S@](=O)C(C)(C)C)C3)c1	nt	nt	nt	1	0
SMILES	miR122 inh	FGF22 binding	S100A4 MyoIIA	E-selectin induc	SIRT5 block
C[C@H]1CN([C@@H](C)CO)C(=O)c2cccc(NS(C)(=O)=O)c2O[C@@H]1CN(C)Cc1ccc(Oc2ccccc2)cc1	6[16.7 µM]	0	8	32*	2
Cc1ccc(S(=O)(=O)N2CCC(C(=O)NCc3cccnc3)CC2)cc1	4	0	-38	nt	-1
Cc1ccc(S(=O)(=O)Nc2ccc3c(c2)C(=O)N([C@H](C)CO)C[C@@H](C)[C@H](CN(C)C(=O)Nc2ccc(F)cc2)O3)cc1	6[16.7 µM]	0	-35	0	-4
CCCNC(=O)C[C@H]1CC[C@H]2[C@@H](COc3ccc(NC(=O)COC)cc3C(=O)N2C)O1	-4[16.7 µM]	0	nt	0	nt
COc1ccc(/C=C/C(=O)Nc2ccc(C(C)=O)cc2)cc1S(=O)(=O)N1CCOCC1	2	0	-2	0	0
c1ccc(CCc2nc(-c3ccc(-n4cccc4)cc3)no2)cc1	-5	0	1	0	18*
CCS(=O)(=O)c1nc(S(=O)(=O)c2ccc(C)cc2)c(NCCCN2CCCC2=O)s1	-4	0	84*	nt	6
COc1ccc(S(=O)(=O)Nc2ccc3c(c2)C(=O)N([C@H](C)CO)C[C@@H](C)[C@H](CN(C)C(=O)Nc2ccccc2)OCCCC[C@@H](C)O3)cc1	1[16.7 µM]	0	nt	0	nt
COc1ccc(C(=O)NCc2nnc(SCC(=O)N3CCC(C)CC3)o2)cc1	nt	44*	-3	nt	4
C[C@H]1CN([C@@H](C)CO)C(=O)c2cccc(NC(=O)C3CCCCC3)c2O[C@@H]1CN(C)Cc1ccc(C(F)(F)F)cc1	94*[16.7 µM]	0	70	0	3
COC(=O)/C(=C\c1ccc(O)cc1)c1nc2ccccc2[nH]1	nt	44*	-3	3	-4
COc1ccc(C(=O)N2CCN(S(=O)(=O)c3ccc(C)cc3)CC2)cc1S(=O)(=O)N1CCOCC1	-6	0	2	1	20*
O=C(COC(=O)CCC(=O)c1cccs1)NCc1ccccc1	nt	0	-2	nt	1
NS(=O)(=O)c1ccc(NCc2cnc3ccccc3n2)cc1	nt	43*	-5	1	nt
Fc1ccccc1Cc1noc(CN2CCCC(CN3CCOCC3)C2)n1 (stereo not given)	-6	0	-2	1	22*
O=C(Nc1ccccc1C(=O)NC(Cc1ccc(O)cc1)C(=O)O)c1ccccc1 (stereo not given)	-2	44*	3	nt	-6
COC(=O)C1=C(C)NC(=O)NC1c1ccco1 (stereo not given)	-4	43*	-2	nt	-1

High-throughput results as filed in PubChem.
